For 29 compounds, IC50 results are on record in PubChem BioAssay AID588762 (The Scripps Research Institute Molecular Screening Center, 2011).

Molecules are shown by their SMILES. Calls of active or inactive are those of the source.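 The calls were made as follows: active = fitted IC50 at or below 10 µM in the dose response luciferase test; inactive = IC50 weaker than 10 µM.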

The assay addresses Epstein-Barr virus nuclear antigen 1 (EBNA-1), Human herpesvirus 4. Put plainly: relief of EBNA-1 Qp promoter repression – cell-based, luciferase, dose response, assay provider data, late-stage follow-up (AID 588762). To be noted: 293T Qp-promoter luciferase reporter, EBNA-1 repression. Summed up: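 Material: human 293T cells transiently co-transfected with Qp-promoter luciferase reporter, Flag-tagged EBNA-1; schedule: 48 h at 37 °C after plating; signal: luminescence from Steady-Glo luciferase reagent, rising as EBNA-1 repression lifts; read-out: concentration giving half-maximal luminescence stimulation, four-parameter sigmoidal fit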
(A reporter such as luciferase makes a cellular process visible.)
Broadly, the IC50 is the midpoint of a concentration-inhibition curve. On to `Cc1ccccc1C(=O)Nc1nc2ccc(S(C)(=O)=O)cc2s1`, for which the IC50 is > 148 µM (inactive).
With `CCn1c(C)cc(C(=O)CSc2nnnn2-c2ccccc2)c1C` the figure was > 148 µM (inactive).
With `Cc1ccc(C(=O)Nc2nc3cc(F)ccc3s2)cc1C` the figure was > 148 µM (inactive); with `COCCn1c(C)cc(C(=O)CSc2nnnn2-c2ccccc2)c1C`, > 148 µM (inactive).
With `CS(=O)(=O)c1ccc2nc(NC(=O)c3cccc(F)c3)sc2c1` the figure was > 148 µM (inactive); with `Cc1cc(C(=O)CSc2nnnn2-c2ccc(Cl)cc2)c(C)n1CC1CCCO1` (centres undefined), > 148 µM (inactive); with `COc1ccc(-n2nnnc2SCC(=O)c2cc(C)n(CC3CCCO3)c2C)cc1` (centres undefined), > 16.4 µM (inactive).
Regarding `COc1ccc2nc(NC(=O)c3ccc(C)c(C)c3)sc2c1`, the IC50 is > 148 µM (inactive).
With `Cc1ccc(C(=O)Nc2nc3cc(Br)ccc3s2)cc1C` the figure was > 148 µM (inactive); with `Cc1cc(C(=O)CSc2nnnn2C2CC2)c(C)n1CC1CCCO1` (centres undefined), “inactive”.
As for `COc1ccc(C(=O)Nc2nc3ccc(S(C)(=O)=O)cc3s2)cc1`, the entry is “inactive”; as for `Cc1ccccc1-n1nnnc1SCC(=O)c1cc(C)n(CC2CCCO2)c1C` (centres undefined), > 148 µM (inactive); as for `CS(=O)(=O)c1ccc2nc(NC(=O)c3ccccc3F)sc2c1`, > 148 µM (inactive).
As for `CS(=O)(=O)c1ccc2nc(NC(=O)c3ccccc3Cl)sc2c1`, the figure is > 148 µM (inactive); as for `CS(=O)(=O)c1ccc2nc(NC(=O)c3ccc(Cl)cc3)sc2c1`, “inactive”; as for `COc1cccc2sc(NC(=O)c3ccc(C)c(C)c3)nc12`, > 148 µM (inactive).
Consider `Cc1cccc(-n2nnnc2SCC(=O)c2cc(C)n(CC3CCCO3)c2C)c1` (centres undefined), for which the IC50 was > 148 µM (inactive).
As for `Cc1ccc(C(=O)Nc2nc3ccc(Br)cc3s2)cc1C`, the figure is > 148 µM (inactive).
As for `Cc1cc(C(=O)CSc2nnnn2-c2ccccc2)c(C)n1C`, the entry is “inactive”; as for `Cc1cc(C(=O)CSc2nnnn2-c2cccc(F)c2)c(C)n1CC1CCCO1` (centres undefined), > 148 µM (inactive).
With `COc1ccc2sc(NC(=O)c3ccc(C)c(C)c3)nc2c1` the figure was > 148 µM (inactive).
As to `CS(=O)(=O)c1ccc2nc(NC(=O)c3cccc(Cl)c3)sc2c1`, the IC50 is > 148 µM (inactive).
With `Cc1cc(C(=O)CSc2nnnn2C)c(C)n1CC1CCCO1` (centres undefined) the figure was > 148 µM (inactive); with `Cc1cccc(C(=O)Nc2nc3ccc(S(C)(=O)=O)cc3s2)c1`, “inactive”.
On to `Cc1ccc(C(=O)Nc2nc3ccc(S(C)(=O)=O)cc3s2)cc1`, for which the IC50 was > 148 µM (inactive).
Turning to `COc1ccccc1C(=O)Nc1nc2ccc(S(C)(=O)=O)cc2s1`, the IC50 was > 148 µM (inactive).
With `O=C(CSc1nnnn1-c1ccccc1)c1ccn(CC2CCCO2)c1` (centres undefined) the figure was > 148 µM (inactive); with `COc1cccc(C(=O)Nc2nc3ccc(S(C)(=O)=O)cc3s2)c1`, “inactive”; with `Cc1cc(C(=O)CSc2nnnn2-c2ccccc2)c(C)n1Cc1cccs1`, > 148 µM (inactive).
